# Assay outcomes from PubChem.
# This is a sample that favours compounds with a hit; in the whole collection about 1.7% have one here.
# PABP1 MLLE inh = blocks PAM2 peptide binding to the PABP1 MLLE domain; GST-MLLE / FITC-PAM2 fluorescence polarization; actives 0.36% (n = 360,000); inhibition, % at 20 µM; in the data active = inhibition above about 35%, passing the limit was not always enough;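 also: plate controls were DMSO wells with GST-MLLE for no effect and wells lacking GST-MLLE protein for full effect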
# MT1-MMP act inh = blocks activation of human MT1-MMP; P50281; HT1080 RFP-PRO-GFP cells, GFP/RFP ratio fluorescence, overnight; percent of plate control window, DMSO zero; GFP/RFP ratio change, % at 20 µM; actives 0.061% (n = 360,000); AID 651647;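 active = GFP/RFP ratio change of at least 30% with cell ATP level not reduced by more than half and red fluorescence within 50% of control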
#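 Test system: HT1080 cells expressing an RFP-PRO-GFP fluorescent reporter construct / Compound dosing: single-point 20 µM compound, 1% DMSO / Schedule: cells overnight before dosing, compound overnight, 37 °C, 5% CO2 / Evaluation: GFP/RFP fluorescence ratio / Control set: DMSO and RFP-L50D-GFP cell wells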
# PABP FP inh = PABP-poly(A) binding inhibition; P11940; PABP-poly(A) RNA binding, fluorescence polarization; inhibition, % at 35 µM; actives 1% (n = 290,000); AID 2014;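 also: calls also rest on retests at 20 µM and on dose response follow-up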
# eIF4H inh = inhibitors of RNA binding by human eIF4H | inhibition, % at 35 µM | actives 0.94% (n = 290,000) | Q15056 | AID 2012 | eIF4H fluorescence polarization binding assay;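 also: calls also rest on retests at 20 µM and on dose response follow-up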
# SKN-1 block = inhibitors of C. elegans SKN-1; actives 0.49% (n = 360,000); C. elegans VP596 Pgst-4::GFP/RFP ratio, acrylamide-induced, 24 h; inhibition, % at 21.8 µM;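 active = interference check ratio from 0.5 to 1.5 plus GFP to RFP signal ratio inhibition reaching or exceeding a fixed threshold, cut at about 30% in these data, passing the limit was not always enough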
# * hit, by the source's call; ? = inconclusive; / = not tested or not shown; + = active, no number. Unless noted, no rule for the calls is given here.
SMILES,PABP1 MLLE inh,MT1-MMP act inh,PABP FP inh,eIF4H inh,SKN-1 block
CCOc1ccc2nc(N3C(=O)C(O)=C(C(=O)c4ccco4)C3c3ccco3)sc2c1 (stereo not given),2.3,3.5,/,/,9.0
COc1ccc(Cl)cc1NC(=O)CSc1nnc(Cc2ccc(C)cc2)c(=O)[nH]1,8.6,4.1,/,/,-8.4
COc1cc(NC(=O)c2ccccc2)c(OC)cc1NC(=O)Cc1cccs1,-20.0,-1.6,7.1,57.5*,2.4
COC(=O)c1ccccc1NC(=O)CCS(=O)(=O)c1ccc(Br)s1,13.6,0.3,-6.2,-4.8,-13.9
CN1CCc2cccc3c2[C@@H]1Cc1ccc(O)c(O)c1-3,45.7*,7.9,-5.5,25.5,3.0
CCCc1cc(=O)oc2cc(C)cc(OCC(=O)NCCCN3CCOCC3)c12,2.5,1.8,5.9,-8.9,15.7
COc1ccc(-c2c(C3=CCCCC3)oc3ccc(-c4ccc5c(c4)OCO5)cc23)cn1,-6.0,-3.9,/,/,-2.7
COC(=O)C1=C(NC(=O)c2ccc(C)c(C)c2)CCS1,39.2*,-4.2,-0.1,1.2,45.6
COCCn1c(C)cc(C(=O)COc2ccc(C)nc2[N+](=O)[O-])c1C,-15.5,-4.8,-24.6,115.4*,1.2
COC(=O)C1=C(C)N=c2s/c(=C/c3cccs3)c(=O)n2C1c1cccs1 (stereo not given),-89.1,-5.1,9.9,12.1,39.2*
CCCCn1c(=NC(=O)c2ccc3c(c2)OCO3)c(C#N)cc2c(=O)n3cccc(C)c3nc21,-29.6,-5.7,58.3*,81.0*,4.1
COc1ccc(C(O)c2ncc(-c3cccc(C(F)(F)F)c3)[nH]2)cc1 (stereo not given),-5.8,5.4,/,/,-1.4
C=C(C)C(=O)Nc1cccc(C2=NOC3(C2)C[C@@H](C(N)=O)N(C(=O)/C(C)=C/C)C3)c1 (stereo not given in full),-1.9,9.7,57.5*,82.6*,6.2
CN(CC(=O)Nc1ccc(F)cc1)C(=O)Cn1nnc(-c2ccccc2)n1,-5.0,-1.8,-0.8,-6.4,13.7
O=C(Cc1c(F)cccc1Cl)c1ccc(O)cc1O,17.1,-7.0,57.9*,63.1,6.5
Cc1ccc(OCC(=O)N2CCC(Cc3ccccc3)CC2)c([N+](=O)[O-])n1,-29.6,0.1,/,/,0.6
COc1cccc(CN(C)C(=O)CSC(C)C(=O)Nc2cc(C)on2)c1OC (stereo not given),-3.4,5.0,/,/,13.0
CSCCC(NC(=O)c1ccco1)C(=O)N1CCCC(C(F)(F)F)C1 (stereo not given),13.7,-4.2,/,/,2.9
Cc1ccc(C(=O)CSC2=C(C#N)C(c3ccco3)C3=C(CC(C)(C)CC3=O)N2)cc1 (stereo not given),-0.4,-0.5,4.9,12.6,27.6*
CC1(C)CC2=C(CO1)C(=S)NC(c1ccccc1)N2CC1CCCO1 (stereo not given),42.0*,4.3,9.1,4.1,-6.6
CCCN1CCN(C(=O)CCn2c(=O)c3cccn3c3cccnc32)CC1,-6.5,-1.6,4.4,3.3,-12.9
Cc1ccc(C(=O)n2nc(-c3cccnc3)nc2N)cc1,-35.2,2.1,6.4,-1.6,37.1*
COc1ccc(CCNC(=S)N2CCN(S(=O)(=O)c3ccccc3)CC2)cc1,-92.9,0.9,/,/,15.1
CCOC(=O)c1sc(NC(=S)NC(=O)c2ccco2)nc1C,41.3*,5.3,-5.8,4.2,-13.3
CC(CS(=O)(=O)c1cccc2cccnc12)N1CCCCC1 (stereo not given),30.6,-6.2,78.6*,53.1*,6.5
SMILES,PABP1 MLLE inh,MT1-MMP act inh,PABP FP inh,eIF4H inh,SKN-1 block
CCN(CC)c1ccc(/C=N/NC(=O)c2cccc(S(=O)(=O)Nc3ccccc3OC)c2)cc1,4.3,-3.4,16.5,51.9*,7.8
COc1ccc(-c2nc(-c3ccccc3)nc(N3CCN(C)CC3)c2C#N)cc1,5.0,-2.0,-1.3,0.4,-0.5
Cc1nnc(SCC(=O)Nc2ccc3c(c2)OCO3)n(N)c1=O,13.9,2.3,80.7*,+,-18.3
CCOC(=O)c1sc(=S)n(-c2ccccc2Cl)c1SC,38.5*,-0.9,4.8,-0.8,4.6
Oc1ccc(/C=C/c2ccnc3ccccc23)cc1,-5.3,-18.9,-2.5,-6.9,-1.0
Cc1ccc(S(=O)(=O)/N=C2/C=C(Sc3ncn[nH]3)C(=O)c3ccccc32)cc1,50.3*,-104.8,4.9,7.2,1.9
O=C1CC(=O)N(Cc2ccco2)C(=S)N1,-118.3,-29.3,83.9*,63.5*,9.8
CCOC(=O)[C@@H]1[C@H]2COc3ccccc3[C@H]2N2C(=O)N(c3ccc(Cl)cc3)C(=O)[C@]12C,-6.0,5.0,-3.0,-14.3,10.7
